In ChEMBL document CHEMBL1151701, “Discovery of new pyridoacridine alkaloids from Lissoclinum cf. badium that inhibit the ubiquitin ligase activity of Hdm2 and stabilize p53” (Bioorg Med Chem, 2008):
The source made the active and inactive calls. The calls are words filed in the database; no cut-off is given here.

What was measured:
[1] = target: T1, E3 ubiquitin-protein ligase Mdm2 (Homo sapiens, UniProt Q00987); experiment: Inhibition of GST fused human Hdm2 assessed as polyubiquitylation by electrochemiluminescence assay
Outline: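 Cell-free ubiquitylation. Lysate GST-Hdm2 captured on glutathione-coated wells for 1 h at RT. E1/UbcH5B were pre-charged with ubiquitin, ATP and DTT in PBS for 30 min, then added with sample for 30 min at RT. Read-out was ruthenium anti-polyubiquitin electrochemiluminescence, normalised between no-inhibitor (0%) and EDTA (100%). Tested at 100–0.02 µg/mL in quadruplicate.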
Target sequence in this assay (Q00987 whole entry, the tested form may be a part): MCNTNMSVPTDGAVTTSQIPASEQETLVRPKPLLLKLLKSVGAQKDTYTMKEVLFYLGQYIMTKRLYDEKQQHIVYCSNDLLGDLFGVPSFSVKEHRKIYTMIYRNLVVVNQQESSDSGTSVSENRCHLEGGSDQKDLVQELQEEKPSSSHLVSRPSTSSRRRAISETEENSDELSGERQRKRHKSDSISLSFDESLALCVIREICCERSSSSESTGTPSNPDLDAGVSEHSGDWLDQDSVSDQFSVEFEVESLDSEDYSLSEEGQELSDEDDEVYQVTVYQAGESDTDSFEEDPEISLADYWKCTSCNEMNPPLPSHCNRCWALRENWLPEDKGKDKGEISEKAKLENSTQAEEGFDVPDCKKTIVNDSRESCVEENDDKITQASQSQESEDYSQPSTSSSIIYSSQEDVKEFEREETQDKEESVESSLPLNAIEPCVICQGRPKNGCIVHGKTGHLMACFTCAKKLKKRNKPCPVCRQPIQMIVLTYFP

[2] = target: T1, E3 ubiquitin-protein ligase Mdm2; experiment: Inhibition of GST fused human Hdm2 in human RPE cells after 8 hrs by immunoblotting; assay type: cell-based
Outline: (§1)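 Tert-immortalized human retinal pigment epithelial (RPE) cells exposed to compound (1–10 µM) or 50 µM ALLN for 8 h. Cells lysed in RIPA buffer, post-nuclear supernatants resolved by SDS-PAGE, then immunoblotted for p53, Hdm2 and β-actin as loading control.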
Target sequence in this assay (Q00987 whole entry, looked up, the tested form may be a part): as the sequence (Q00987 whole entry, the tested form may be a part) above

[3] = target: T1, E3 ubiquitin-protein ligase Mdm2; experiment: Inhibition of GST fused human Hdm2 in human RPE cells assessed as increase in p53 level after 8 hrs by immunoblotting; assay type: cell-based; outline: as §1
Target sequence in this assay (Q00987 whole entry, looked up, the tested form may be a part): as the sequence (Q00987 whole entry, the tested form may be a part) above

[4] = target: T1, E3 ubiquitin-protein ligase Mdm2; experiment: Inhibition of GST fused human Hdm2 expressed in p53 and mdm2-deficient mouse embryo fibroblasts under control of p53-independent promotor at 10 uM after 8 hrs by immunoblotting
Outline: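 p53−/−mdm2−/− mouse embryo fibroblasts transiently transfected with Hdm2 plasmid under a CMV promoter. 48 h later they were treated with 10 µM compound for 8 h, and Hdm2 and β-actin were measured by immunoblotting.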
Target sequence in this assay (Q00987 whole entry, looked up, the tested form may be a part): as the sequence (Q00987 whole entry, the tested form may be a part) above

[5] = target: T1, E3 ubiquitin-protein ligase Mdm2; experiment: Inhibition of GST fused human Hdm2 in human RPE cells at 10 uM after 8 hrs by immunoblotting
Target sequence in this assay (Q00987 whole entry, looked up, the tested form may be a part): as the sequence (Q00987 whole entry, the tested form may be a part) above

[6] = target: T1, E3 ubiquitin-protein ligase Mdm2; experiment: Inhibition of GST fused human Hdm2 in human RPE cells assessed as increase in p53 level at 10 uM after 8 hrs by immunoblotting
Target sequence in this assay (Q00987 whole entry, looked up, the tested form may be a part): as the sequence (Q00987 whole entry, the tested form may be a part) above

[7] = target: T1, E3 ubiquitin-protein ligase Mdm2; experiment: Inhibition of Hdm2-mediated p53 degradation in human U2-OS cells co-transfected with p53-Hdm2 after 8 hrs by immunoblotting; assay type: cell-based; conditions: U2OS
Target sequence in this assay (Q00987 whole entry, looked up, the tested form may be a part): as the sequence (Q00987 whole entry, the tested form may be a part) above

[8] = target: T1, E3 ubiquitin-protein ligase Mdm2; experiment: Inhibition of Hdm2-mediated p53 degradation in human U2OS cells co-transfected with p53-Hdm2 at 50 uM after 8 hrs by immunoblotting; assay type: cell-based
[9] = target: T1, E3 ubiquitin-protein ligase Mdm2; experiment: Inhibition of GST fused human Hdm2 in human HCT 116 cells expressing wild type p53 assessed as prevention of N-acetyl-leucyl-leucyl-norleucinal-induced accumulation of ubiquitylated p53 accumulation; assay type: cell-based
U2OS = experiment: Induction of apoptosis in human U2OS cells assessed as activation of p53-dependent transactivation by luciferase reporter gene assay at 1 to 10 uM after 22 hrs; assay type: functional, cell-based
Outline: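 U2OS-pG13 p53-reporter cells incubated 22 h with compound (1–10 µM) or 1 µg/ml adriamycin. Cells lysed in reporter lysis buffer and spun at 14,000 g for 20 min; luciferase activity of supernatant read as RLU. Mean and standard deviation of three independent experiments.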

[10] = Cytotoxicity against human RPE cells transformed with adenovirus E1A at 3 to 25 uM after 17 hrs by trypan blue exclusion assay; assay type: cell-based
Outline: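 Parental RPE and adenovirus E1A-transformed RPE cells incubated 17 h with compound (3–25 µM) or 1 µg/ml adriamycin. Cell death scored by trypan blue exclusion. Mean and standard deviation of three independent experiments.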

A9 = experiment: Cytotoxicity against p53-deficient mouse A9 cells at 5 to 20 uM after 20 hrs by trypan blue exclusion assay; assay type: cell-based; conditions: a9, 20 h
Outline: (§2)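 p53-deficient (A9) and wild-type p53 (C8) mouse embryo fibroblasts treated 20 h with compound at 5–20 µM. Cell death by trypan blue exclusion. Mean and standard deviation of three independent experiments.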

[11] = Cytotoxicity against wild type p53-proficient mouse C8 cells at 5 to 20 uM after 20 hrs by trypan blue exclusion assay; assay type: cell-based; conditions: c8, 20 h; outline: as §2
HCT-116 [12] = experiment: Cytotoxicity against p53-deficient human HCT 116 cells at 5 to 20 uM after 20 hrs by trypan blue exclusion assay; assay type: functional, cell-based
HCT-116 [13] = experiment: Cytotoxicity against p53-proficient human HCT 116 cells at 5 to 20 uM after 20 hrs by trypan blue exclusion assay; assay type: functional, cell-based
[14] = target: T1, E3 ubiquitin-protein ligase Mdm2; experiment: Inhibition of GST fused human Hdm2 in human RPE cells at 1 to 10 uM after 8 hrs by immunoblotting; assay type: cell-based; outline: as §1
[15] = target: T1, E3 ubiquitin-protein ligase Mdm2; experiment: Inhibition of GST fused human Hdm2 in human RPE cells assessed as increase in p53 level at 1 to 10 uM after 8 hrs by immunoblotting; assay type: cell-based; outline: as §1
[16] = Cytotoxicity against human RPE cells at 10 uM; assay type: cell-based; outline: as §1
[17] = target: T1, E3 ubiquitin-protein ligase Mdm2; experiment: Inhibition of GST fused human Hdm2 in human RPE cells assessed as increase in p53 level at 1 uM after 8 hrs by immunoblotting; assay type: cell-based; outline: as §1
[18] = Cytotoxicity against human RPE cells assessed as increase in p53 level at 10 uM after 8 hrs by immunoblotting; assay type: cell-based; outline: as §1

Structure (SMILES) | IC50 [1] [µM] | Activity [2] | Activity [3] | Activity [4] | Activity [5] | Activity [6] | Activity [14] | Activity [15] | other results
CSC1=C(CCN)c2nc3ccccc3c3ccnc(c23)C1=O [DIPLAMINE B] | 101 | Dose-dependent effect | Dose-dependent effect | Active | Active | Active | – | – | –
NCCc1c2c(c3nccc4c3c1Nc1ccccc1-4)OCS2 [LISSOCLINIDINE B] | – | Dose-dependent effect | Dose-dependent effect | Active | Active | Active | – | – | Activity [7]: Dose-dependent effect; Activity [8]: inactive; Activity [9]: Active; Activity (U2OS): Dose-dependent effect; Activity [10]: Dose-dependent effect; Activity (A9): Not Active; Activity [11]: Active; Activity (HCT-116 [12]): inactive; Activity (HCT-116 [13]): Active
COc1c(C)c(CCN(C)C)c2c(c1OC)SSSSS2 | 121 | – | – | – | – | – | inactive | inactive | –
COc1cc(CCN(C)C)c2c(c1O)SSSSS2 [ISOLISSOCLINOTOXIN B] | 58.6 | – | – | – | – | – | – | – | Activity [16]: Toxic; Activity [17]: inactive; Activity [18]: Active
COc1cc(CCN)c2c(c1OC)SSSSS2 [VARACIN] | > 295 | – | – | – | – | – | inactive | inactive | –
